Assay [1] has as its target T1, von Hippel-Lindau disease tumor suppressor/Mitogen-activated protein kinase kinase kinase 11 (Homo sapiens, UniProt Q16584+P40337). Briefly: PROTAC activity at VHL/DOX-inducible MLK3 (unknown origin) overexpressed in human A-375 cells assessed as protein degradation at 0.1 uM incubated for 24 hrs by immunoblot analysis. In kind it is cell-based. In outline:
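A375 cells with DOX-inducible MLK3 were seeded at 100 000/well and induced with 1 μg/mL DOX for 24 h. Eight VHL-based PROTACs were then tested at 0.1–5 μM for 24 h, with DMSO as control. MLK3 was detected by ECL immunoblot of RIPA lysates, normalised to GAPDH or β-actin.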
For orientation: A western blot detects proteins with antibodies after separation by electrophoresis.
Target sequence in this assay (P40337 whole entry, looked up): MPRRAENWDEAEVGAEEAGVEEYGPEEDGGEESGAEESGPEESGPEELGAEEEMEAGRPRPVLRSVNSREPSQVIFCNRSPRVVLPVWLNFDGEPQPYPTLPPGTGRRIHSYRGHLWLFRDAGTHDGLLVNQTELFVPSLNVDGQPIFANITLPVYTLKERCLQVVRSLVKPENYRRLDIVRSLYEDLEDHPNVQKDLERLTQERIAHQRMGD
Target sequence in this assay (Q16584 whole entry, looked up): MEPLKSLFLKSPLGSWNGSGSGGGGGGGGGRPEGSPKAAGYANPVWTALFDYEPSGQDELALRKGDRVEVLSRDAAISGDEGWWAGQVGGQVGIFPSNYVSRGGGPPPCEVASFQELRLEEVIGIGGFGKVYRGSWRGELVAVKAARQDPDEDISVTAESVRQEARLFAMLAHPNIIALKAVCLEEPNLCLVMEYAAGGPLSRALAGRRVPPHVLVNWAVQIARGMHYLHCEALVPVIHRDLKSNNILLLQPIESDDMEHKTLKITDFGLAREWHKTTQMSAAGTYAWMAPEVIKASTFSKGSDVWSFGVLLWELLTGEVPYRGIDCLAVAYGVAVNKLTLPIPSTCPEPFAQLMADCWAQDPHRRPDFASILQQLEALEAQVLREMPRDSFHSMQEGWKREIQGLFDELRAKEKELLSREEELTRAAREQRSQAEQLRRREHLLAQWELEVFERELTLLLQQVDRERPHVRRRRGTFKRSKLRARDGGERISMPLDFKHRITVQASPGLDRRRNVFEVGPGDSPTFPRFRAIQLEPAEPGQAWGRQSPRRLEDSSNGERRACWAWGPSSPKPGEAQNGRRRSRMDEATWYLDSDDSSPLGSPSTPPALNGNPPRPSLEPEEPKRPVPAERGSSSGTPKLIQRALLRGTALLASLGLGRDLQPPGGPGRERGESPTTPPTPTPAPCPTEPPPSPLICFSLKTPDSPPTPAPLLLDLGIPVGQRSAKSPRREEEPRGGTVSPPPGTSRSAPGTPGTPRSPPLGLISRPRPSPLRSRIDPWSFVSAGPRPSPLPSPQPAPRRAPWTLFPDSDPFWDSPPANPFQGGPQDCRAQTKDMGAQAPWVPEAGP

Assay [2] concerns the target T2, von Hippel-Lindau disease tumor suppressor/Mitogen-activated protein kinase kinase kinase 10 (Homo sapiens) (UniProt Q02779+P40337). Briefly: PROTAC activity at VHL/DOX-inducible MLK2 (unknown origin) overexpressed in human A-375 cells assessed as protein degradation at 0.1 to 5 uM incubated for 24 hrs by immunoblot analysis. In kind it is cell-based. The note with it: dose 0.1-5 µM. In outline: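 A375 cells carried lentiviral DOX-inducible MLK1, MLK2 or MLK4 and were grown in RPMI-1640 with 10% FBS. Cells were seeded at 100 000/well and induced with 1 μg/mL DOX. After 24 h they were treated at 0.1–5 μM for 24 h, with DMSO as control. Levels were read by ECL immunoblot of RIPA lysates, with GAPDH or β-actin loading control.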

Assay [3] has as its target T1, von Hippel-Lindau disease tumor suppressor/Mitogen-activated protein kinase kinase kinase 11. Briefly: PROTAC activity at VHL/DOX-inducible MLK3 (unknown origin) overexpressed in human HCC1806 cells assessed as protein degradation at 0.5 uM measured after 24 hrs by shotgun proteomic analysis. In kind it is cell-based. In outline: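 HCC1806 cells with DOX-inducible MLK3 were seeded at 150 000/well and induced with DOX for 24 h, then treated with 0.5 μM PROTAC or DMSO for 24 h. Total lysates were chloroform/methanol precipitated, reduced and alkylated with TCEP/CAA, and trypsin-digested at 37 °C overnight. Shotgun LC-MS/MS followed, with log2 fold change and t-test p-values (n = 3).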
Target sequence in this assay (P40337 whole entry, looked up): as the sequence (P40337 whole entry, looked up) above
Target sequence in this assay (Q16584 whole entry, looked up): as the sequence (Q16584 whole entry, looked up) above

Assay [4] shares this target. Description: PROTAC activity at VHL/MLK3 in human MDA-MB-468 cells assessed as protein degradation measured after 4 to 48 hrs by Western blot analysis. In kind it is cell-based. The conditions noted are these: dose 1.0 µM, time 4-48 hrs. In outline:
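MCF-7 and MDA-MB-468 cells were seeded at 100 000/well and treated with 1 μM PROTAC for 4–48 h, with DMSO as control. MLK3 was quantified by immunoblot as percent remaining, and t1/2 of degradation was derived from the time course.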
Target sequence in this assay (P40337 whole entry, looked up): as the sequence (P40337 whole entry, looked up) above
Target sequence in this assay (Q16584 whole entry, looked up): as the sequence (Q16584 whole entry, looked up) above

For assay [5] the target is unchanged. Briefly: PROTAC activity at VHL/MLK3 in human MDA-MB-468 cells assessed as protein degradation at 1 uM by Western blot analysis. It is filed as cell-based. The conditions noted are these: time 4-48 hrs, TDE = time-dependent effect.
Target sequence in this assay (P40337 whole entry, looked up): as the sequence (P40337 whole entry, looked up) above
Target sequence in this assay (Q16584 whole entry, looked up): as the sequence (Q16584 whole entry, looked up) above
For assay [6] the target is unchanged. Briefly: PROTAC activity at VHL/MLK3 in human MCF7 cells assessed as protein degradation measured after 24 hrs by Western blot analysis. It is filed as cell-based. In outline:
(§1)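 Endogenous MLK3: cells seeded at 100 000/well, treated next day for 24 h with PROTAC at 0.1–5 μM, DMSO control; immunoblot with GAPDH or β-actin loading control. Remaining MLK3 percentage plotted against concentration to derive DC50 and Dmax.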
Target sequence in this assay (Q16584 whole entry): as the sequence (Q16584 whole entry, looked up) above
Target sequence in this assay (P40337 whole entry): as the sequence (P40337 whole entry, looked up) above

Assay [7] shares this target. Description: PROTAC activity at VHL/MLK3 in human MCF7 cells assessed as protein degradation at 0.1 to 5 uM measured after 24 hrs by Western blot analysis relative to control. It is filed as cell-based. The note with it: dose 0.1-5 µM. In outline:
as §1
Target sequence in this assay (P40337 whole entry, looked up): as above
Target sequence in this assay (Q16584 whole entry, looked up): as the sequence (Q16584 whole entry, looked up) above

The target is the same in assay [8]. Briefly: PROTAC activity at VHL/MLK3 in human MDA-MB-468 cells assessed as protein degradation at 0.1 to 5 uM measured after 24 hrs by Western blot analysis relative to control. It is filed as cell-based. The conditions noted are these: dose 0.1-5 µM. In outline:
as §1
Target sequence in this assay (P40337 whole entry, looked up): as the sequence (P40337 whole entry, looked up) above
Target sequence in this assay (Q16584 whole entry, looked up): as the sequence (Q16584 whole entry, looked up) above

Assay [9] has as its system MCF7. Briefly: Effect on MLK3 mRNA level in human MCF7 cells at 1 uM measured after 24 hrs by RT-qPCR analysis. It is filed as functional, cell-based. In outline:
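Total RNA extracted from MCF-7 and MDA-MB-468 cells 24 h after PROTAC treatment, purity and concentration checked spectrophotometrically, reverse transcribed to cDNA and MLK3 transcript quantified by RT-qPCR.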

The target in assay [10] is T1, von Hippel-Lindau disease tumor suppressor/Mitogen-activated protein kinase kinase kinase 11. Description: PROTAC activity at VHL/MLK3 in carfilzomib-treated human MDA-MB-468 cells assessed as protein degradation at 1 uM measured after 7 hrs by immunoblot analysis. It is filed as cell-based. In outline:
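MCF-7 and MDA-MB-468 cells were seeded at 100 000/well. The next day they were pretreated with 1 μM carfilzomib for 1 h, then treated with 1 μM PROTAC for 7 h, with DMSO as control. Endogenous MLK3 was measured by immunoblot of RIPA lysates.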

Assay [11] has the same target. Description: PROTAC activity at VHL/MLK3 in human MDA-MB-468 cells assessed as protein degradation at 1 uM measured after 24 hrs by immunoblot analysis. In kind it is cell-based. In outline: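 MCF-7 and MDA-MB-468 cells were treated for 24 h across 0.1–5 μM, with DMSO as control. MLK3 was immunoblotted and quantified as percent remaining versus concentration, from which DC50 and Dmax were derived.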

Assay [12] concerns the target von Hippel-Lindau disease tumor suppressor/Mitogen-activated protein kinase kinase kinase 21 (Homo sapiens) (UniProt P40337+Q5TCX8). Description: PROTAC activity at VHL/MLK4 in human MCF7 cells assessed as protein degradation at 1 uM incubated for 24 hrs by immunoblot analysis. It is filed as cell-based. In outline: (§2)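 Endogenous MLK1, MLK2 or MLK4 levels in MCF-7 and MDA-MB-468 cells. Cells were grown in high-glucose DMEM with 10% FBS, seeded at 100 000 cells/well and treated the next day for 24 h, with DMSO as control. Lysis was in RIPA with protease inhibitor, followed by 10% SDS-PAGE, nitrocellulose transfer and ECL immunoblot with GAPDH or β-actin as loading control.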

Assay [13] addresses T2, von Hippel-Lindau disease tumor suppressor/Mitogen-activated protein kinase kinase kinase 10 (Homo sapiens). Description: PROTAC activity at VHL/MLK2 in human MDA-MB-468 cells assessed as protein degradation at 1 uM incubated for 24 hrs by immunoblot analysis. In kind it is cell-based. In outline:
as §2

The subject of assay [14] is MDA-MB-468. Description: Effect on ERK pathway in human MDA-MB-468 cells at 1 uM measured after 24 hrs by immunoblot analysis. It is filed as functional, cell-based.
Assay [15] has as its system MCF7. Description: Inhibition of colony formation in human MCF7 cells harboring siMLK3 by crystal violet staining based analysis. It is filed as functional, cell-based. In outline:
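MCF-7 or MDA-MB-468 seeded at 10 000 cells/well, transfected next day with MAP3K11 SMARTpool siRNA or nontargeting control siRNA; crystal violet staining 7 days after transfection. Knockdown confirmed by immunoblot.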

Assay [16] concerns MDA-MB-468. Description: Growth inhibition of human MDA-MB-468 cell spheroids in hydrogel at 1 uM incubated for 10 days. The note with it: time 10.0 day. It is filed as functional, cell-based. In outline: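 4000 cells plated on top of hydrogels and grown 10 days with 1 μM PROTAC or DMSO; spheroid formation and size scored.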
The subject of assay [17] is MCF7. Briefly: Growth inhibition of human MCF7 cell spheroids in low-attachment surface at 1 uM incubated for 10 days. In kind it is functional, cell-based. The conditions noted are these: time 10.0 day. In outline:
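Cells grown 10 days in low-attachment surface plates in medium containing 1 μM PROTAC or DMSO; spheroid growth assessed.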

Assay [18] has as its system MDA-MB-468. Briefly: Inhibition of cell migration in human MDA-MB-468 cells at 1 uM incubated for 24 hrs by transwell assay. It is filed as functional, cell-based. In outline:
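Boyden inserts, 8 μm pores: 200 000 cells in serum-free DMEM with 1 μM PROTAC or DMSO, 20% FBS DMEM below as chemoattractant, 24 h at 37 °C, 5% CO2. Migrated cells fixed, crystal violet stained and counted by image analysis; at least three repeats.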

Activity calls are given as the source filed them. No cut-off for these calls is given here.

T2 sequence (P40337 whole entry, looked up): as the sequence (P40337 whole entry, looked up) above
T2 sequence (Q02779 whole entry, looked up): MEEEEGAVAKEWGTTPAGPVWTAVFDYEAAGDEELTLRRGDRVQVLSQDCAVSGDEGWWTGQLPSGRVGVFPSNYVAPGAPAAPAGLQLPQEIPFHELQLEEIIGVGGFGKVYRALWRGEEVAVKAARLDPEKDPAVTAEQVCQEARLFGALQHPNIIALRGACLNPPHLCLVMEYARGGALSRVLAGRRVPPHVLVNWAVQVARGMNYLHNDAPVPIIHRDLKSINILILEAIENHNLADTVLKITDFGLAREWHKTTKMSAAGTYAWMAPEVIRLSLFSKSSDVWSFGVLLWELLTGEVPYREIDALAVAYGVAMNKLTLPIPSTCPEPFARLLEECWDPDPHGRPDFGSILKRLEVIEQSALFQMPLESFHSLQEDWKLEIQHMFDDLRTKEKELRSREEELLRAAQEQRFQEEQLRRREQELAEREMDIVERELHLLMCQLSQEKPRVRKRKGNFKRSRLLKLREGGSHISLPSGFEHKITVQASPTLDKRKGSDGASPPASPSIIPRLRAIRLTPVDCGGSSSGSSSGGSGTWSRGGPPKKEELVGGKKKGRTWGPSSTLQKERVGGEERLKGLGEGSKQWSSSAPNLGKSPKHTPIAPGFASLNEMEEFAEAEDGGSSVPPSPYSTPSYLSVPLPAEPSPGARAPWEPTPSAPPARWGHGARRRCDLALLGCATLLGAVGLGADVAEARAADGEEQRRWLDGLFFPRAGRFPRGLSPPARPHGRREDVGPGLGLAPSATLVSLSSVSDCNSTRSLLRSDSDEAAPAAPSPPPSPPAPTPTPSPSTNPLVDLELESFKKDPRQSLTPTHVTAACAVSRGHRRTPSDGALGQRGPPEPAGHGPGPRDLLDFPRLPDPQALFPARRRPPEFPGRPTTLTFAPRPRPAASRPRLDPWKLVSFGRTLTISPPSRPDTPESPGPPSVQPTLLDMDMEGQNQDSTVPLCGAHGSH
von Hippel-Lindau disease tumor suppressor/Mitogen-activated protein kinase kinase kinase 21 (Homo sapiens), sequence (P40337 whole entry, looked up): as the sequence (P40337 whole entry, looked up) above
von Hippel-Lindau disease tumor suppressor/Mitogen-activated protein kinase kinase kinase 21 (Homo sapiens), sequence (Q5TCX8 whole entry, looked up): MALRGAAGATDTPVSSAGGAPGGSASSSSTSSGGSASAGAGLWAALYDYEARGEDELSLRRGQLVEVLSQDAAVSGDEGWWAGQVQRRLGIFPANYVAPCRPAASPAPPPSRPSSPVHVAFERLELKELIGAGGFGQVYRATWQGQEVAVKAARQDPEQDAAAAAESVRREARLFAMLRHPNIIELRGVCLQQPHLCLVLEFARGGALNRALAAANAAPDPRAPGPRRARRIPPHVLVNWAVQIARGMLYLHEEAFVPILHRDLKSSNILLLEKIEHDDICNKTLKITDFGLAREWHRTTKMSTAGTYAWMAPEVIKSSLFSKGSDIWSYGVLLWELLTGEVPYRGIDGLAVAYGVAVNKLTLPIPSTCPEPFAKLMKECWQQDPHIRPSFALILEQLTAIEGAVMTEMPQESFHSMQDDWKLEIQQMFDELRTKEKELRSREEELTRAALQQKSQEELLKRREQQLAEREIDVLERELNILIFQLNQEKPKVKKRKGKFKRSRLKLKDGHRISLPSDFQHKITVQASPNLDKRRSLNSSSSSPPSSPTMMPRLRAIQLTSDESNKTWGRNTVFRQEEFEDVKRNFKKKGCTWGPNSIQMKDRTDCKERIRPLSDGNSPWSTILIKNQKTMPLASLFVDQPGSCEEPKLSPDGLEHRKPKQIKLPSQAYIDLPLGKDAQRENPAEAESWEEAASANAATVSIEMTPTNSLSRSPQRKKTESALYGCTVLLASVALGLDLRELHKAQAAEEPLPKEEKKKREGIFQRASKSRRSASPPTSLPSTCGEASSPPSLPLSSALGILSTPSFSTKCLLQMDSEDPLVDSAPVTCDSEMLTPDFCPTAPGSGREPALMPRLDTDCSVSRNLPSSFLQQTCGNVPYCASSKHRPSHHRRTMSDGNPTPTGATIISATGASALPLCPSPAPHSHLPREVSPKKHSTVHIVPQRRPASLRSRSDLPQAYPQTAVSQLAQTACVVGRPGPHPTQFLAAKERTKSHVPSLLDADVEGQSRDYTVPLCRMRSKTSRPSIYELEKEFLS

As a reminder, the DC50 is the concentration giving 50% degradation. What is called Emax is the size of the effect at its maximum, as opposed to the concentration needed. In the case of `CCSCc1ccc2c(c1)c1c3c(c4c5cc(CSCC)ccc5n5c4c1n2[C@H]1C[C@](O)(C(=O)NCCOCCOCCOCC(=O)N[C@H](C(=O)N2C[C@H](O)C[C@H]2C(=O)N[C@@H](C)c2ccc(-c4scnc4C)cc2)C(C)(C)C)[C@]5(C)O1)CNC3=O`, the result in [1], in assay [3] and in assay [11] was Active. Besides, the result (in assay [2]; in the assay with MCF7 [9]; in assay [10]; in assay [12]; in assay [13]; in the assay on MDA-MB-468 [14]) was inactive. For the same compound, the Activity result was “Dose-Dependent Effect” in assay [4] and “Tde” in assay [5]. Further, the 50% degradation concentration (DC50) in assay [6] turned out to be 50 nM. The figures for the Emax in [7] and in assay [8] were 77% and 63%, respectively. Moreover, the inhibition entry with MCF7 [15] is “inactive”. In the assay with MDA-MB-468 [16], the “growth inhibition (GI)” value was “Active”. The “growth inhibition (GI)” value with MCF7 [17] was “inactive”. In addition, the inhibition entry in the assay on MDA-MB-468 [18] is “Active”.

The record behind these values is ChEMBL document CHEMBL5579886, “Selective Degradation of MLK3 by a Novel CEP1347-VHL-02 PROTAC Compound Limits the Oncogenic Potential of TNBC” (J Med Chem, 2024).
